High-throughput results: PubChem, several laboratories
HGIII-sPLA2 inh = Blocks human group III sPLA2 activity. Q9NZ20. hit rate 0.56% among 370,000. AID 743126. QFRET BODIPY PC-A2 liposome hydrolysis, fluorescence. inhibition, % at 12.2 µM;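 active = inhibition above mean plus 3 SD of compounds lying within the high and low control bounds, cut at about 19% in these data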;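 note: 0% = median of test compound wells and 100% = no enzyme DMSO wells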
Lipid droplet = modulators of hepatic lipid droplet formation; AML12 mouse hepatocytes, oleate lipid droplets, BODIPY imaging; inhibition, % at 6.5 µM; hit rate 0.4% among 240,000; AID 1656;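 active = lipid droplet intensity inhibited by at least 50%, with more than 500 cells counted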
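Test system: AML12 hepatocytes (mouse); reagent: oleate loading, 100 µM; dosing: one dose, 6.5 µM compound; incubation: overnight exposure; signal: fluorescence imaging, 20x objective, two fields per well; read-out basis: % inhibition of corrected integrated BODIPY droplet signal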
Arr AP2 block = inhibitors of human beta-arrestin and AP2 interaction. FITC-arrestin peptide / GST-AP2 beads, flow cytometry; AP2 beta2 appendage carries R879A mutation. inhibition, % at 10 µM. hit rate 0.31% among 340,000. AID 504490;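 active = inhibition above a set limit, near 3 SD of compounds lacking own fluorescence, cut at about 54% in these data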;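 note: plate controls were DMSO wells for no effect and 5 µM unlabelled arrestin peptide for full effect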
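System: GST-AP2 R879A glutathione beads. Medium: PBS with 0.05% Tween 20 and 0.1% BSA. Also added: FITC-arrestin peptide, 50 nM. Incubation: 12 min plus 1 h, RT. Measured by: high-throughput flow cytometry of beads, ex 488, em 535 nm. Evaluation: percent drop in bead-associated FITC signal.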
NRP1-CendR mod = NRP-1/CendR interaction modulation. FAM-RPARPAR peptide binding to NRP-1, fluorescence polarization. AID 602438. O14786. inhibition, % at 25 µM. hit rate 0.85% among 360,000;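 active = inhibition or corrected inhibition above about 18%, plus a signal ratio from 0.5 to 1.5, limit read from the data, passing the limit was not always enough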
PfM18AAP inh-1 = blocks P. falciparum M18 aspartyl aminopeptidase | recombinant PfM18AAP, H-Glu-NHMec fluorogenic cleavage | inhibition, % at 7.35 µM | hit rate 1.2% among 290,000 | AID 1822;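 active = inhibition above the campaign mean inhibition over all tested compounds plus 3 SD, cut at about 28% in these data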;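 note: 0% = plate median of test compound wells and 100% = 2 mM ZnCl2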
m5-HT2A agonist = mouse HTR2A agonism via beta-arrestin recruitment. CHO-K1 mHTR2A beta-arrestin complementation, luminescence; percent of 30 µM serotonin response. AID 624169. P35363. hit rate 0.66% among 360,000. activation, % at 7.6 µM;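 active = activation above a run cutoff, the mean activation of all tested compounds plus 3 SD, cut at about 14% in these data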;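 note: 0% = plate median of compound wells and 100% = 30 µM serotonin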
PfM18AAP inh-2 = confirmation of Plasmodium falciparum M18 aspartyl aminopeptidase inhibitors; shares compounds with PfM18AAP inh-1; recombinant PfM18AAP, H-Glu-NHMec fluorogenic cleavage; inhibition, % at 7.35 µM; hit rate 28% among 2,400; AID 2170;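 active = mean inhibition over replicate wells above the hit cutoff set for the earlier primary screen, cut at about 29% in these data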;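 note: 0% = median of test compound wells and 100% = 2 mM ZnCl2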
CTSL1 confirm = Cathepsin L (human) inhibition, confirmation; inhibition, % at 5.96 µM; purified cathepsin L1, Z-Leu-Arg-MCA fluorescence; shares compounds with PfM18AAP inh-1; 2,400 tested, under 10 active;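 active = average inhibition across replicates above the hit cutoff set in the earlier primary screen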;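 note: 0% = median of test compound wells and 100% = Z-Phe-Ala-diazomethylketone 1 µM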
* = called active by the depositor; · = no result given. Hits are enriched below; roughly 3.3% of the tested compounds scored in any of these assays.

SMILES	HGIII-sPLA2 inh	Lipid droplet	Arr AP2 block	NRP1-CendR mod	PfM18AAP inh-1	m5-HT2A agonist	PfM18AAP inh-2	CTSL1 confirm
Cc1csc2c(SCC(=O)NNS(=O)(=O)c3cccc(C(F)(F)F)c3)ncnc12	0.3	6.7	1.6	4.9	35.7*	2.9	-37.7	-4.4
COc1ccc(OC)c(NC(=O)NC2(C(F)(F)F)Oc3ccccc3O2)c1	8.5	·	8.4	3.3	62.7*	-4.1	-7.4	2.2
O=C(NC(=S)Nc1ccccc1[N+](=O)[O-])c1ccccc1Cl	8.0	-8.1	6.3	4.2	-9.6	-7.7	·	·
CCOc1ccccc1N1CC(C(=O)Nc2cc(S(=O)(=O)N3CCOCC3)ccc2OC(C)C)CC1=O (stereo not given)	6.0	·	-12.9	6.9	·	2.1	·	·
COc1cccc(CN2CCC2(C)C(=O)Nc2ccc3c(c2)OCO3)c1F (stereo not given)	4.2	·	·	21.7	·	-2.7	·	·
Nc1ccc(O)cc1C(=O)OCC(=O)c1ccc(C2CCCCC2)cc1	3.6	30.2	17.5	-4.1	35.5*	8.6	-21.1	-1.9
CCOC(=O)c1cnc(Cc2ccccc2)[nH]c1=O	2.8	-7.4	3.3	9.5	-3.1	-2.6	·	·
COC(=O)Cc1sc(-c2ccccn2)nc1-c1ccccc1	-43.6	11.4	18.3	5.3	32.6*	-2.8	24.4	0.5
COC(=O)C1=C(C)NC(=S)NC1c1ccc(-c2cc(Cl)ccc2Cl)o1 (stereo not given)	3.9	-2.3	3.0	-27.3	36.2*	-3.2	-55.4	8.7
C=CCN(Cc1nc(-c2ccc(OC)cc2)no1)C(=O)c1ccc2c(c1)OCO2	-0.7	-1.1	-3.5	7.7	0.6	3.2	·	·
Cc1[nH]n(-c2ccc(F)cc2)c(=O)c1/C=N/c1sc2c(c1C#N)CCCC2	-6.6	·	2.9	-13.9	33.6*	0.4	-56.1	3.4
N#Cc1ccc(C(=O)Nn2cnnc2)cc1	6.2	4.9	-10.9	13.6	45.0*	-1.6	27.0	-3.1
S=C(CN1CCCC1=S)N1CCOCC1	-0.2	·	9.7	0.9	·	8.1	·	·
O=C(CN1CCN(Cc2ccc3c(c2)OCO3)CC1)N1CCc2[nH]c3ccccc3c2C1	·	·	·	·	4.1	·	·	·
Cn1c(=O)c2c([nH]c(=S)n2CCCc2ccccc2)n(C)c1=O	13.5	-0.7	-19.1	5.5	44.4*	2.1	29.7*	-0.9
Cc1ccc(C(=O)Nn2cnnc2)cc1Cl	-0.7	·	8.3	0.3	47.1*	4.8	33.1*	1.0
COc1cc(C(=S)N2CCOCC2)cc(OC)c1OC(=O)Cc1ccc(F)cc1	7.8	-24.4	-6.2	12.4	35.8*	1.5	-8.1	0.5
Nn1cnnc1N/N=C/c1ccc(F)cc1	-0.2	-2.2	6.5	11.2	41.9*	6.6	-21.0	-2.2
NS(=O)(=O)c1ccc(CCNC(=O)NC2(C(F)(F)F)Oc3ccccc3O2)cc1	3.1	29.6	10.4	-2.8	67.3*	-0.1	-16.1	-1.7
CN1CCC(=O)N(CCSc2ccccc2)CC1	9.7	-2.3	4.1	3.2	-1.0	-7.3	·	·
CN1CCN(C(=S)NC(=O)c2ccc(S(=O)(=O)N3CCOCC3)cc2)CC1	15.1	1.5	-0.2	-17.5	44.6*	-2.8	14.6	1.7
CN(C)c1cccc(NC(=O)c2cccc3c(-c4ccc(F)c(F)c4)coc23)c1	4.4	·	·	-8.7	·	-5.5	·	·
CC(=O)N1c2ccccc2Sc2ccccc21	-1.4	-2.5	12.6	1.4	-9.4	-2.3	·	·
CC(C)[C@H](CO)Nc1nc(NCc2ccc(S(N)(=O)=O)cc2)c2ncn(C(C)C)c2n1	3.2	-4.7	-9.1	-3.7	·	-2.9	·	·
